Assay results as given in ChEMBL document CHEMBL4261600 (Eur J Med Chem, 2018).

Experiments:
MV4-11 = assay: Induction of apoptosis in human MV4-11 cells assessed as decrease in MCL-1 level after 2 hrs by immunoblotting analysis; assay type: functional, cell-based
[1] = Tmax in mouse at 10 mg/kg, po by LC-MS/MS analysis; assay type: ADME, organism-based; conditions: in vivo
[2] = Clearance in beagle dog at 2 mg/kg, iv by LC-MS/MS analysis; assay type: ADME, organism-based, Canis lupus familiaris; conditions: in vivo
[3] = target: RAC-alpha serine/threonine-protein kinase (Homo sapiens) (UniProt P31749); assay: Binding affinity to wild-type human partial length AKT1 expressed in bacterial expression system assessed as remaining unbound target protein level at 1000 nM by Kinomescan method relative to control
Outline: (§1)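 Profiled in a KINOMEscan binding panel with the inhibitor at a single concentration of 1 μM. Binding to each kinase was read out as percent of control, relative to a DMSO control. Strong binders were defined as those with a percent control value below 1.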

[4] = target: Calcium/calmodulin-dependent protein kinase type IV (Homo sapiens) (UniProt Q16566); assay: Binding affinity to wild-type human partial length CAMK4 (A22 to A322 residues) expressed in bacterial expression system assessed as remaining unbound target protein level at 1000 nM by Kinomescan method relative to control; outline: as §1
[5] = target: Cyclin-dependent kinase 11B (Homo sapiens, UniProt P21127); assay: Binding affinity to wild-type human partial length CDC2L1 (P353 to G692 residues) expressed in bacterial expression system assessed as remaining unbound target protein level at 1000 nM by Kinomescan method relative to control; outline: as §1
[6] = target: Fibroblast growth factor receptor 2 (Homo sapiens) (UniProt P21802); assay: Binding affinity to wild-type human partial length FGFR2 (D457 to E769 residues) expressed in bacterial expression system assessed as remaining unbound target protein level at 1000 nM by Kinomescan method relative to control
Outline: (§2)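 KINOMEscan binding panel of 468 kinases/mutants. Inhibitor was tested at a single concentration of 1 μM. Binding is reported as percent of control, defined relative to a DMSO control.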

[7] = target: Homeodomain-interacting protein kinase 3 (Homo sapiens) (UniProt Q9H422); assay: Binding affinity to wild-type human partial length HIPK3 (M153 to N562 residues) expressed in mammalian expression system assessed as remaining unbound target protein level at 1000 nM by Kinomescan method relative to control; outline: as §2
[8] = target: Insulin-like growth factor 1 receptor (Homo sapiens) (UniProt P08069); assay: Binding affinity to wild-type human partial length IGF1R (L972 to D1294 residues) expressed in bacterial expression system assessed as remaining unbound target protein level at 1000 nM by Kinomescan method relative to control
[9] = tested on: Mast/stem cell growth factor receptor Kit (Homo sapiens), P10721 [V559D,V654A]; assay: Binding affinity to human partial length KIT V559D/V654A double mutant (Y545 to D952 residues) expressed in bacterial expression system assessed as remaining unbound target protein level at 1000 nM by Kinomescan method relative to control
Outline: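 KINOMEscan competition-binding profiling across the panel of 468 kinases and mutants, with inhibitor tested at 1 μM. Binding is expressed as percent of control, with DMSO as the reference control.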

[10] = target: Mitogen-activated protein kinase kinase kinase 13 (Homo sapiens) (UniProt O43283); assay: Binding affinity to wild-type human full length LZK (M1 to W966 residues) expressed in mammalian expression system assessed as remaining unbound target protein level at 1000 nM by Kinomescan method relative to control
Outline: (§3)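 KINOMEscan competition binding profile across a panel of 468 kinases and mutants, with the inhibitor tested at a single concentration of 1 μM. Binding is reported as percent of control, meaning signal relative to a DMSO control.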

[11] = target: Serine/threonine-protein kinase MRCK alpha (Homo sapiens) (UniProt Q5VT25); assay: Binding affinity to wild-type human partial length MRCKA (L57 to V418 residues) expressed in bacterial expression system assessed as remaining unbound target protein level at 1000 nM by Kinomescan method relative to control
[12] = target: Cyclin-dependent kinase 18 (Homo sapiens) (UniProt Q07002); assay: Binding affinity to wild-type human full length PCTK3 (M3 to F474 residues) expressed in bacterial expression system assessed as remaining unbound target protein level at 1000 nM by Kinomescan method relative to control; outline: as §3
[13] = target: Cyclin-dependent kinase 14 (Homo sapiens) (UniProt O94921); assay: Binding affinity to wild-type human full length PFTK1 (M1 to H451 residues) expressed in bacterial expression system assessed as remaining unbound target protein level at 1000 nM by Kinomescan method relative to control; outline: as §3
[14] = target: Serine/threonine-protein kinase N2 (Homo sapiens) (UniProt Q16513); assay: Binding affinity to wild-type human partial length PKN2 (E634 to C984 residues) expressed in bacterial expression system assessed as remaining unbound target protein level at 1000 nM by Kinomescan method relative to control
[15] = target: Serine/threonine-protein kinase PLK2 (Homo sapiens) (UniProt Q9NYY3); assay: Binding affinity to wild-type human partial length PLK2 (H58 to F354 residues) expressed in mammalian expression system assessed as remaining unbound target protein level at 1000 nM by Kinomescan method relative to control
[16] = target: Protein kinase C theta type (Homo sapiens) (UniProt Q04759); assay: Binding affinity to wild-type human partial length PRKCQ (L350 to S706 residues) expressed in bacterial expression system assessed as remaining unbound target protein level at 1000 nM by Kinomescan method relative to control
[17] = target: Proto-oncogene tyrosine-protein kinase receptor Ret (Homo sapiens) (UniProt P07949); assay: Binding affinity to wild-type human partial length RET (E713 to D1014 residues) expressed in bacterial expression system assessed as remaining unbound target protein level at 1000 nM by Kinomescan method relative to control
[18] = target: Serine/threonine-protein kinase Sgk3 (Homo sapiens) (UniProt Q96BR1); assay: Binding affinity to wild-type human partial length SGK3 (M119 to L496 residues) expressed in mammalian expression system assessed as remaining unbound target protein level at 1000 nM by Kinomescan method relative to control
[19] = target: Serine/threonine-protein kinase 36 (Homo sapiens) (UniProt Q9NRP7); assay: Binding affinity to wild-type human partial length STK36 (M1 to T271 residues) expressed in bacterial expression system assessed as remaining unbound target protein level at 1000 nM by Kinomescan method relative to control
[20] = target: Non-receptor tyrosine-protein kinase TNK1 (Homo sapiens) (UniProt Q13470); assay: Binding affinity to wild-type human full length TNK1 (M1 to P661 residues) expressed in bacterial expression system assessed as remaining unbound target protein level at 1000 nM by Kinomescan method relative to control; outline: as §3
[21] = target: Tyrosine-protein kinase ZAP-70 (Homo sapiens) (UniProt P43403); assay: Binding affinity to wild-type human partial length ZAP70 (D20 to G299 residues) expressed in mammalian expression system assessed as remaining unbound target protein level at 1000 nM by Kinomescan method relative to control

Mitogen-activated protein kinase kinase kinase 13 (Homo sapiens), sequence (O43283 whole entry, the tested form may be a part): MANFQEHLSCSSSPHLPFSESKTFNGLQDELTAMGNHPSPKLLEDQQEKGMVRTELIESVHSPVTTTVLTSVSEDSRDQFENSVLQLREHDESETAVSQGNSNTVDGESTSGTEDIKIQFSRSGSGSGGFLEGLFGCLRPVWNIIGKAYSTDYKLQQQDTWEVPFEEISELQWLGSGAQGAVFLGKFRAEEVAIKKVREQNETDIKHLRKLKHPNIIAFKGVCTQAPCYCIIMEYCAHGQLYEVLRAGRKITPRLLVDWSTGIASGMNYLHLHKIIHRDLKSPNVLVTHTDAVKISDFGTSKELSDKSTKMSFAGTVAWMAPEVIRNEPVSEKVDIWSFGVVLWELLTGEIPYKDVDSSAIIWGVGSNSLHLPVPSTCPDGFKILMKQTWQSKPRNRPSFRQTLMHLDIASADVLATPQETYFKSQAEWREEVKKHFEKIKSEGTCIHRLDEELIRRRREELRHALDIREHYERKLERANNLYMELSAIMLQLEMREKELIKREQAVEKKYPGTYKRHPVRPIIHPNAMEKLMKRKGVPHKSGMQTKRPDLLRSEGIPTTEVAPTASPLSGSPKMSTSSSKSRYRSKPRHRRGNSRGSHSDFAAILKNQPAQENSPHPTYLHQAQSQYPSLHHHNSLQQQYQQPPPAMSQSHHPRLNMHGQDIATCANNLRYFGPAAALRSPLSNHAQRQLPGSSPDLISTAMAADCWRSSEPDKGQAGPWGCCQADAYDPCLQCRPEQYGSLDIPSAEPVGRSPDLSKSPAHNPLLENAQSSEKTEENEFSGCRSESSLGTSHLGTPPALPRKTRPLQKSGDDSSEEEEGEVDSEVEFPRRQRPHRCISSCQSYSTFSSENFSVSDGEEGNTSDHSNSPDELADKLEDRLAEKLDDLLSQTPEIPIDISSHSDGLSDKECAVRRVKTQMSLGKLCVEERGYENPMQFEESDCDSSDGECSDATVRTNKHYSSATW
Calcium/calmodulin-dependent protein kinase type IV (Homo sapiens), sequence (Q16566 whole entry, the tested form may be a part): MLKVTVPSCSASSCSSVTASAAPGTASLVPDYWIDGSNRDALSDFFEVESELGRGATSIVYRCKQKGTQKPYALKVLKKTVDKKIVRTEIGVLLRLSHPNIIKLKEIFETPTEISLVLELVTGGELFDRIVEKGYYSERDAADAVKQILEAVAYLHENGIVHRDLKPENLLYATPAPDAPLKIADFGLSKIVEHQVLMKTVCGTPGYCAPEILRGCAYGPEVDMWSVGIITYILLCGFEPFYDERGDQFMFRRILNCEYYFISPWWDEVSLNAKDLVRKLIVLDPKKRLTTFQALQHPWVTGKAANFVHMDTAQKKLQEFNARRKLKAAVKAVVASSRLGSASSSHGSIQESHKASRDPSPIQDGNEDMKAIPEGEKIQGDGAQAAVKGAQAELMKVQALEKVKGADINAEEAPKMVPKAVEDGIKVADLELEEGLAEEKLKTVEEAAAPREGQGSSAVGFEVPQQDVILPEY
Serine/threonine-protein kinase PLK2 (Homo sapiens), sequence (Q9NYY3 whole entry, looked up, the tested form may be a part): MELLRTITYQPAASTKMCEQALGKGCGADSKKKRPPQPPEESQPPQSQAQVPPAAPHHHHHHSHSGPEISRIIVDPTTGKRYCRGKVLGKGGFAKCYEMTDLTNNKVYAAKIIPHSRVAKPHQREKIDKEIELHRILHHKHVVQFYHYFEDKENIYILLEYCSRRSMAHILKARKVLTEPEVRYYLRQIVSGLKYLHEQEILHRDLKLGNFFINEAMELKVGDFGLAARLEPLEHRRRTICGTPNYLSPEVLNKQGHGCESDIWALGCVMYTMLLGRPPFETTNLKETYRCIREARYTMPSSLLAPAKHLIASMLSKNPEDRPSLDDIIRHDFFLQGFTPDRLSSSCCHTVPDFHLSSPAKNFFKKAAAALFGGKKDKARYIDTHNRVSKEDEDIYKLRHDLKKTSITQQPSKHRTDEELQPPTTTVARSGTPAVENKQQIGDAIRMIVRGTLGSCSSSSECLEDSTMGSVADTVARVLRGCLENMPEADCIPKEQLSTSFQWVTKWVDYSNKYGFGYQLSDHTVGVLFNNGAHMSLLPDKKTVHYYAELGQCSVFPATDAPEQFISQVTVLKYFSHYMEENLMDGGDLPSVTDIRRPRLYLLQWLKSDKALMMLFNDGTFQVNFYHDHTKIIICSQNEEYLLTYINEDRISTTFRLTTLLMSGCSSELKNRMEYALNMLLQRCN
Serine/threonine-protein kinase MRCK alpha (Homo sapiens), sequence (Q5VT25 whole entry, the tested form may be a part): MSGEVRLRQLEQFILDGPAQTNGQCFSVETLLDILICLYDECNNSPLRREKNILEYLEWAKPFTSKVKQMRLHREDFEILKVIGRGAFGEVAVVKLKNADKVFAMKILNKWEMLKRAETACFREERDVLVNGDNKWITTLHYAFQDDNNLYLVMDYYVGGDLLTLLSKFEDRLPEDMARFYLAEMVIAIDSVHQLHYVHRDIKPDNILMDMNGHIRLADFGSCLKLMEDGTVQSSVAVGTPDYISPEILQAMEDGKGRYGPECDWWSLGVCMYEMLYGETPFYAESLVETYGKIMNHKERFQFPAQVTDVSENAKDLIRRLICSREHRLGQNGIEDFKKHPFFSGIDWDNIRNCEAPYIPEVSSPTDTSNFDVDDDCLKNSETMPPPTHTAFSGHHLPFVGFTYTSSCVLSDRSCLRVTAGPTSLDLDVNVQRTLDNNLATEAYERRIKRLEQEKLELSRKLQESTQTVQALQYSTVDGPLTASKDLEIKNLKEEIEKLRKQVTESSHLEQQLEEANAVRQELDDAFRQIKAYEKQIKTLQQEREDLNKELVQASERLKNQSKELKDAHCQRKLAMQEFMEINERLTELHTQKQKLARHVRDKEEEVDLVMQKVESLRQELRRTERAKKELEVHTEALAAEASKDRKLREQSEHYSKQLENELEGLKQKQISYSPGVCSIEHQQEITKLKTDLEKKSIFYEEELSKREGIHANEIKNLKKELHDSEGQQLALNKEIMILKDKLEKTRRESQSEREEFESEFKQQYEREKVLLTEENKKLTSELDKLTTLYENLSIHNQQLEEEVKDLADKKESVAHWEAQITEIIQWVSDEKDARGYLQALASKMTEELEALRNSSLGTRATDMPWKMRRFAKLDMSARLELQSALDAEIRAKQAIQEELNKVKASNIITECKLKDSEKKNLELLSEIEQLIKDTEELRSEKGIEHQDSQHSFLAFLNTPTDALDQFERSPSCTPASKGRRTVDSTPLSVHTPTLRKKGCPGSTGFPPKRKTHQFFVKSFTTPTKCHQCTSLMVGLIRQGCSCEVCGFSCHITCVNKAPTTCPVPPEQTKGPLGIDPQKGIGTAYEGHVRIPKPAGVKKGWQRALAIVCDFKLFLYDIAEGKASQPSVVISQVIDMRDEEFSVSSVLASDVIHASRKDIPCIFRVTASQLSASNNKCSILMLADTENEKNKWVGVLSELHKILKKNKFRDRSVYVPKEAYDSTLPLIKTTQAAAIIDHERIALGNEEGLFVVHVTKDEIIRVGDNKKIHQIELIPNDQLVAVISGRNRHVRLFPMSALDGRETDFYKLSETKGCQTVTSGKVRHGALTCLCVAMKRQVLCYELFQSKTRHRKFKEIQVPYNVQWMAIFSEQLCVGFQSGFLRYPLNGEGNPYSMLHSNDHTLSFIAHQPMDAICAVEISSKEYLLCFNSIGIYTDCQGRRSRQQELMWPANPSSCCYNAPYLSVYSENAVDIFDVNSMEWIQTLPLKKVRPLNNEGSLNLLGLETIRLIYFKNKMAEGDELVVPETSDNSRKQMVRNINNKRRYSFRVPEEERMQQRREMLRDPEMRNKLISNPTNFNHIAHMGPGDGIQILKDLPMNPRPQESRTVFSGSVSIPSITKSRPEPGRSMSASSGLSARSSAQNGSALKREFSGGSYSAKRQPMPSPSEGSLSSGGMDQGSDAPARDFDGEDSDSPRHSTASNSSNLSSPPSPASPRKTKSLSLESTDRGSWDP
Serine/threonine-protein kinase Sgk3 (Homo sapiens), sequence (Q96BR1 whole entry, the tested form may be a part): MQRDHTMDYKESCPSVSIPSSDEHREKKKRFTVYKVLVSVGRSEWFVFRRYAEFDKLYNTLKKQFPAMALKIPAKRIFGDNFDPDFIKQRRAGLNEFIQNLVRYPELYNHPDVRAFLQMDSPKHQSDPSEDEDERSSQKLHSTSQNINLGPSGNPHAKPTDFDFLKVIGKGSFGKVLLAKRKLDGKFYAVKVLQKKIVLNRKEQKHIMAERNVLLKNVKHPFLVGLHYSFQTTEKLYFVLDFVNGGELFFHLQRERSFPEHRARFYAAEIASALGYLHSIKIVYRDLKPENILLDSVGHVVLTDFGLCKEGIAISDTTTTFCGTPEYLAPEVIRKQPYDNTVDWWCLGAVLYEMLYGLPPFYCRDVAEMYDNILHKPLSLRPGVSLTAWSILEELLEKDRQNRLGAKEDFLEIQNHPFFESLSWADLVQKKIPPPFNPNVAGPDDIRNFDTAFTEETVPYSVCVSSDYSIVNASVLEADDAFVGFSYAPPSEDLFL
RAC-alpha serine/threonine-protein kinase (Homo sapiens), sequence (P31749 whole entry): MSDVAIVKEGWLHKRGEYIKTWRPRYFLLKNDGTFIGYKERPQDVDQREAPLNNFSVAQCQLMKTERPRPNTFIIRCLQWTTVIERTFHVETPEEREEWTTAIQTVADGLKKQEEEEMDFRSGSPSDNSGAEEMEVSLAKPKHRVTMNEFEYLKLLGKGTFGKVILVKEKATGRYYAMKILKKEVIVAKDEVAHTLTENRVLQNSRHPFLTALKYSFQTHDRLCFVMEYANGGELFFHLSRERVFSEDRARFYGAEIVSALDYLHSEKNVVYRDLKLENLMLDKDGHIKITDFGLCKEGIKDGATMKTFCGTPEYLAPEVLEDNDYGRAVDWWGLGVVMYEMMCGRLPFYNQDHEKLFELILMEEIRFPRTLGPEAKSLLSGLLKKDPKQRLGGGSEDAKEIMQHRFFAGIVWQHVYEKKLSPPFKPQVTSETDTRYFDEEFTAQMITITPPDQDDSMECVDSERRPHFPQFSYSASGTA

With `COCCN[C@H]1CC[C@H](Nc2cc(-c3csc(NCC4(C#N)CCOCC4)n3)c(Cl)cn2)CC1` the Activity (MV4-11) was “Dose-dependent effect”, the Tmax [1] was 2 h and the clearance [2] was 11.9 mL/min/kg. The Activity [3] was 92%, the Activity [4] was 100% and the Activity [5] was 93%. For the same compound, the Activity [6] was 93%, the Activity [7] was 86% and the Activity [8] was 92%. For the same compound, the Activity [9] was 100%, the Activity [10] was 99% and the Activity [11] was 83%. For the same compound, the Activity [12] was 49%, the Activity [13] was 80% and the Activity [14] was 100%. For the same compound, the Activity [15] was 100%, the Activity [16] was 100% and the Activity [17] was 100%. The Activity [18] was 100%, the Activity [19] was 83% and the Activity [20] was 56%. It also gave an Activity [21] of 79%.
